Columns and labels:
[1] = tested on: RG2 cells; assay: MTT cytotoxicity assay in wild-type cells; assay type: cell-based, Rat
Outline: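 Non-transduced rat glioma RG2 cells were grown in DMEM with 10% FBS and 1% penicillin/streptomycin at 37 °C under 5% CO2, then seeded at 1.5 × 10^3 cells/well and incubated overnight. Test compound was applied at 0.001–1000 μmol/L in quadruplicate for 72 h at 37 °C. MTT (1 mg/mL) was added for 3 h, and formazan was dissolved in DMSO. A490 (650 nm reference) was blank-subtracted and growth expressed as % of untreated control.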

[2] = cited from earlier work
[3] = tested on: RG2 cells; assay: In vitro cell uptake of radiolabeled nucleosides in non-transduced control cells; assay type: cell-based, Rat; conditions: 2 h incubation, % of total radioactivity per 10^6 cells, wild-type RG2 cells
[4] = tested on: RG2TK+ cells; assay: In vitro cell uptake of radiolabeled nucleosides in HSV1-tk expressing cells; assay type: cell-based, Rat; conditions: 2 h incubation, % of total radioactivity per 10^6 cells
[5] = normal mice; cited from earlier work

O=c1[nH]c(=O)n([C@@H]2O[C@H](CO)[C@@H](O)[C@@H]2F)cc1I [FIAU]
Cytotoxicity to RG2 cells (in words) [1]: moderately toxic to RG2 cells | Diffusion across the intact BBB [2]: does not diffuse across the intact BBB

Nc1nc(O)c2ncn(COC(CO)CO)c2n1 [GCV, ganciclovir]
Cytotoxicity to RG2 cells (in words) [1]: not active against RG2 cells

O=c1[nH]c(=O)n([C@@H]2O[C@H](CO)[C@@H](O)[C@@H]2F)cc1CCCC[18F] [[^18F]FFBuAU]
% Uptake per 10^6 Cells, RG2 [3]: 0.66 % per 10^6 cells

O=c1[nH]c(=O)n([C@H]2C[C@H](O)[C@@H](CO)O2)cc1CCCCC[18F] [[^18F]FPeDU]
% Uptake per 10^6 Cells, RG2 [3]: 0.23 % per 10^6 cells

O=c1[nH]c(=O)n([C@H]2C[C@H](O)[C@@H](CO)O2)cc1CCC[18F] [[^18F]FPrDU]
% Uptake per 10^6 Cells, RG2TK+ [4]: 8.4 % per 10^6 cells

O=c1[nH]c(=O)n([C@@H]2O[C@H](CO)[C@@H](O)[C@@H]2F)cc1/C=C/[123I] [[^123I]IVFAU]
Brain uptake [5]: very low brain uptake

O=c1[nH]c(=O)n([C@@H]2O[C@H](CO)[C@@H](O)[C@H]2F)cc1/C=C/[123I] [[^123I]IVFRU]
Brain uptake [5]: very low brain uptake

O=c1[nH]c(=O)n([C@@H]2O[C@H](CO)[C@@H](O)[C@@H]2F)cc1[125I] [[^125I]FIAU, 2′-fluoro-2′-deoxy-5-[^125I]iodo-1-β-D-arabinofuranosyluracil]
% Uptake per 10^6 Cells, RG2 [3]: 3.44 % per 10^6 cells | % Uptake per 10^6 Cells, RG2TK+ [4]: 29.4 % per 10^6 cells
